Screening results deposited in PubChem by The Scripps Research Institute Molecular Screening Center.
Rows were chosen to be rich in hits. Some 2.5% of all compounds tested hit in one or more screens of this group.
TDP2 inh: TDP2 (human) inhibition, absorbance primary screen; hit rate 0.34% among 370,000; recombinant TDP2, T5PNP hydrolysis, p-nitrophenol absorbance 415 nm; inhibition, % at 12.8 µM; AID 720702;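 active = inhibition above the mean of all tested compounds plus 3 SD, set per campaign, cut at about 25% in these data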;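 also: 0% = DMSO with enzyme and 100% = buffer with substrate but no TDP2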
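Incubation: 2 h at 37 °C; Test system: recombinant human TDP2; Quantity: enzyme 120 nM; Read-out basis: percent inhibition; Medium: 50 mM Tris-HCl pH 7.5 with Mg2+, KCl, DTT, BSA; Repeats: single replicate; Compound: 12.8 µM single point, 1% DMSO; Signal: epi absorbance; Reagent: 5 mM T5PNP chromogenic substrate; Benchmarks: no-enzyme high, DMSO-plus-enzyme low.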
GSTO1 inh: blocks human GSTO1 in RBBP9 counter-screen; recombinant GSTO1, activity-based probe fluorescence polarization; hit rate 1.1% among 300,000; inhibition, % at 5.96 µM; P78417; AID 1974;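 active = inhibition above the campaign mean inhibition plus 3 SD, cut at about 35% in these data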;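 also: 0% = GSTO1-1 with DMSO and 100% = wells lacking GSTO1-1 enzyme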
Target sequence (P78417 whole entry, looked up): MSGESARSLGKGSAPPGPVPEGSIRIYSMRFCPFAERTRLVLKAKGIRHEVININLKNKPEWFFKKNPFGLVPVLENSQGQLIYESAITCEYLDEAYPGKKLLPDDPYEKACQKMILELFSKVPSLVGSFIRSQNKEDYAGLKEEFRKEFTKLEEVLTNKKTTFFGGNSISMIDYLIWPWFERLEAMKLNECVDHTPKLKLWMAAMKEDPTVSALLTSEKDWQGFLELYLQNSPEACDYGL
CTSL1 counter: cathepsin L1 inhibition, PFM18AAP counter-screen; recombinant F. hepatica cathepsin L1, Z-Leu-Arg-MCA fluorescence; inhibition, % at 5.96 µM; hit rate 0.49% among 300,000;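 active = inhibition above the mean of all tested compounds plus 3 SD, set per screening campaign, cut at about 17% in these data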;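 also: 0% = plate median of test compound wells and 100% = 1 µM Z-Phe-Ala-diazomethylketone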
PAD4 inh: PAD4 (human) enzyme inhibition. Q9UM07. recombinant PAD4, RCA probe fluorescence polarization. inhibition, % at 6.36 µM. hit rate 0.41% among 330,000. AID 485272;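 active = percent inhibition above a cutoff equal to the mean of all tested compounds plus 3 SD, cut at about 15% in these data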;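 also: 0% = PAD4 with RCA probe and DMSO and 100% = probe without PAD4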
PRMT1 inh: inhibitors of human PRMT1; inhibition, % at 2.79 µM; Q99873; hit rate 1.3% among 370,000; recombinant PRMT1, activity-based probe fluorescence polarization;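 active = inhibition above about 21% made by adding two undisclosed values, limit read from the data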
Target sequence (Q99873 whole entry, looked up): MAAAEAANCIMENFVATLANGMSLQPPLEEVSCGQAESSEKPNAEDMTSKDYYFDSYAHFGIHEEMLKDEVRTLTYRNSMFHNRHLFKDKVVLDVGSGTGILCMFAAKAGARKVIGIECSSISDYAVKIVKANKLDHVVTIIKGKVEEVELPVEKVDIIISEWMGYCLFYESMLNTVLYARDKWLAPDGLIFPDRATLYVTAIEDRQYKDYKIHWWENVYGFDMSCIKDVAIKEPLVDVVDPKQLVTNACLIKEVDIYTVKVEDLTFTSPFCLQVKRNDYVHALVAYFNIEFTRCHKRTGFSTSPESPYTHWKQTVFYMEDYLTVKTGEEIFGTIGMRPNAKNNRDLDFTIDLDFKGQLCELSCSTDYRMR
PAD4 FP conf: PAD4 (human) inhibition, confirmed | shares compounds with PAD4 inh | recombinant PAD4, RCA probe fluorescence polarization | inhibition, % at 6.36 µM | hit rate 28% among 1,200 | AID 488796;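 active = mean inhibition across replicates above the hit cutoff set by the earlier primary screen, cut at about 15% in these data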;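 also: inhibitors block active-site labeling by the probe so polarization falls; 0% = PAD4 with probe and DMSO and 100% = probe without PAD4 enzyme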
* marks the source's active call; other numbers are inactive results; . = no result given.

SMILES	TDP2 inh	GSTO1 inh	CTSL1 counter	PAD4 inh	PRMT1 inh	PAD4 FP conf
CCOc1nc(Nc2ccc(OC)cc2OC)nc(OCC)n1	-5	-4	-2	190*	3	10
CC(=O)N1CC[n+]2c(-c3ccc(Cl)cc3Cl)csc21	10	4	-2	16*	57*	5
COc1ccc(C(c2ccc(OC)cc2)N2CCN(C(=O)c3noc(C)c3[N+](=O)[O-])CC2)cc1	-1	.	.	.	-1	.
COC(=O)C1CN(C2CC2)CCS(=O)(=O)N1Cc1cn(Cc2ccccc2)nn1 (stereo unspecified)	3	.	.	.	-3	.
O=C(CCNC(=O)c1ccccc1)Nc1ccc(Cl)c(S(=O)(=O)N2CCCCC2)c1	-3	.	.	19*	4	0
CCN(CC(=O)Nc1ccc(NC(C)=O)cc1)C(=O)CSCC(=O)Nc1ccc(C)cc1	10	-2	-7	-2	-1	.
COc1ccc(C2C(C#N)=C(N)Oc3c2c(C)nn3-c2ccccc2)cc1Cn1nc(C)c([N+](=O)[O-])c1C (stereo unspecified)	24	26	3	42*	3	8
O=c1cc(-c2ccc(O)cc2)oc2c1ccc1ccccc12	-3	.	.	-2	-2	.
C=CCN1[C@@H](Cc2ccccc2)COc2cccc(N3CCCC3)c2S1(=O)=O	-7	.	.	.	3	.
CCCCN(C)C(=O)CSc1nnc(-c2cccnc2)n1C1CCCCC1	10	.	.	.	0	.
O=C(NCCN1CCOCC1)Nc1ccccc1	-8	3	-2	2	1	.
OCCN1CCCC12CCC(c1ccccc1)CC2 (stereo unspecified)	0	.	.	.	1	.
O=[N+]([O-])c1cnc(N2CCCCC2)c([N+](=O)[O-])c1	5	9	0	41*	9	-3
CC(C)C[C@@H]1COc2cc(Br)ccc2S(=O)(=O)N1Cc1cn(Cc2ccccc2)nn1	-1	.	.	.	-2	.
O=c1c2ccccc2ncn1-c1ccc(Cl)cc1	2	10	15	6	1	.
Nc1ccccc1C(=O)NC1CCCNC1=O (stereo unspecified)	-9	4	-1	29*	-5	1
CCOC(=S)SCC(=O)Nc1nc(-c2ccccc2)cs1	16	3	1	25*	26*	25*
CCO/C(=C/c1sc2ccc(OC)cc2[n+]1CCCS(=O)(=O)[O-])CC	-5	-5	2	19*	77*	5
CCOC(=O)c1c(C)[nH]c(C2=NNC(=NC3CC3)SC2)c1C	.	11	12	17*	.	12
COC(=O)CSc1nnc(-c2ccc(NS(=O)(=O)c3c(C(C)C)cc(C(C)C)cc3C(C)C)cc2)o1	2	.	.	.	-1	.
CSc1nc(N(C)C)nc(N(C#N)CCOC(C)=O)n1	-1	6	-4	-1	2	.
CC(C)C1OC2(C)OC(=N)C1(C#N)C(C#N)(C#N)C2c1ccccc1 (stereo unspecified)	-10	11	6	19*	25*	16*
COc1ccc(OC)c(S(=O)(=O)N(C(C)=O)c2ccc3oc(=O)sc3c2)c1	0	23	-2	25*	53*	15*
CCCS(=O)(=O)c1cn2cccc(N)c2c1S(=O)(=O)CCC	17	15	15	18*	33*	7
Cc1cc(=O)[nH]c2c1c(C)nn2-c1ccccc1	-1	4	6	-4	0	.
SMILES	TDP2 inh	GSTO1 inh	CTSL1 counter	PAD4 inh	PRMT1 inh	PAD4 FP conf
O=C(CSC1=NCCS1)Nc1nc2ccccc2s1	13	-1	-6	17*	42*	10
COc1cccc2c1C(=O)c1ccc3ccccc3c1C2=O	.	10	1	-3	.	.
COc1cc(O)c(C(CC(=O)N2CCC(C)CC2)c2ccc3c(c2)OCO3)c(OC)c1 (stereo unspecified)	-4	.	.	.	4	.
CN1CC=C(c2ccccc2)N(c2ccc(Cl)cc2)C1=O	-3	.	.	.	-3	.
COc1ccc(C)cc1Nc1n[n+](C)c(-c2c3ccccc3cc3ccccc23)s1	2	7	1	51*	3	10
CC(C)(C)c1cc[n+](-c2[nH]c(=O)sc2/C=N/NC([S-])=Nc2ccccc2)cc1	-5	31	7	17*	116*	13
COc1ccc(CC(=O)Nc2ccc(C)cc2S(=O)(=O)N2CCOCC2)cc1OC	5	.	.	.	1	.
c1ccc2oc(C3=NNC(=NC4CC4)SC3)cc2c1	3	-2	1	21*	36*	8
Cc1cc(C)c2c3c(sc2n1)C(=O)N(c1ccccc1C)CC(=O)N3	-2	0	-2	6	4	.
O=C(Cn1sc2ccccc2c1=O)NC12CC3CC(CC(C3)C1)C2	.	2	-2	16*	.	30*
Cc1ccc(F)c(NC(=S)Nc2cccc3ccccc23)c1	-4	-1	4	18*	4	4
CCc1ccc(C(=O)/C=C2\Sc3ccccc3NC2=O)cc1	-2	0	-1	37*	14	42*
O=C1CSC2(C(=O)N3CCCc4cccc2c43)N1c1cccc(C(F)(F)F)c1 (stereo unspecified)	.	-3	-4	18*	.	8
CCOC(=O)/C=C(\C)Sc1cc(=O)oc2ccccc12	5	-15	-3	4	0	.
Cc1cc(NC(=O)CSc2nnc(COc3ccccc3)o2)no1	1	12	-2	-2	-2	.
COC(=O)[C@H](C(C)C)N(CCc1cn(CC2CCCCC2)nn1)S(=O)(=O)c1ccccc1Br	2	.	.	.	-1	.
CN(C)c1ccc(NC(=S)c2ccc3ccccc3n2)cc1	7	30	-2	38*	9	6
CCC(=O)Nc1sccc1C(=O)OC	.	2	4	-5	.	.
CC(C)C(=O)N(c1ccc2oc(=O)sc2c1)S(=O)(=O)c1ccccc1	0	18	5	24*	48*	3
COc1ccc(C(=O)Oc2ccc3oc(=O)sc3c2)cc1	-24	31	3	48*	76*	12
CCOCCOC(=O)C1=C(C)Nc2ccc(C)cc2S1	1	-5	1	0	21	.
O=C(CSc1nc2ccccc2o1)N/N=C/c1ccccc1	-9	1	7	-4	4	.
COc1ccc(OC)c(C2NC(=O)c3sc(=S)n(-c4ccccc4)c3N2)c1 (stereo unspecified)	13	5	1	22*	3	35*
Cc1cccc2c1N(C(=O)CN1C(=O)c3ccccc3C1=O)C(C)(C)c1ssc(=S)c1-2	7	5	2	27*	2	40*
Cn1c(=O)c(Nc2ccc(Cl)cc2)c2c3c(cccc31)C(=O)c1ccccc1-2	7	19	0	33*	93*	50*
